Test results as given in ChEMBL document CHEMBL1157867, “Synthesis of substituted acridinyl pyrazoline derivatives and their evaluation for anti-inflammatory activity” (Eur J Med Chem, 2010).

Experiments:
[1] = tested on: Mus musculus; assay: Analgesic activity in albino mouse assessed as decrease in acetic acid-induced writhing at 50 mg/kg, ip administered 30 mins before acetic acid challenge measured after 1 hr relative to control; type: functional; parameters: scale not given: the % may be the effect or the level left; conditions: route intraperitoneal
How it was run: (§1)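 Mice of 15–25 g; compounds dissolved in propylene glycol. Acetic acid 0.5%, 0.25 mL/mouse, injected intraperitoneally 30 min after dosing. Mean number of writhes per group counted, and percent decrease versus control calculated after 60 min.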

[2] = tested on: Rattus norvegicus; assay: Antiinflammatory activity in Charles Foster albino rat assessed as carrageenan-induced paw edema at 50 mg/kg, po administered 1 hr before carrageenan challenge measured after 3 hrs relative to control; type: functional
How it was run: (§2)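 Charles-Foster albino rats of either sex, pregnant females excluded, 70–95 days old, 120–175 g, food and water ad libitum. Groups of six. Compounds in propylene glycol given orally 1 h before 0.05 mL of 1% carrageenan in 0.9% saline, injected under the plantar aponeurosis of the right hind paw. Paw volume read by plethysmometer before and 3 h after injection. Inhibition (%) = (1 − Vt/Vc) × 100.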

[3] = Toxicity in ip dosed albino mouse; type: organism-based; conditions: in vivo, read-out: ALD50
How it was run: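 Acute lethal dose (ALD50) determined in albino mice of 15–25 g, given food pellets and water ad libitum. Compounds were dissolved in propylene glycol. The procedure followed a previously published method.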

[4] = tested on: Rattus norvegicus; assay: Antiinflammatory activity in Charles Foster albino rat assessed as carrageenan-induced paw edema at 25 mg/kg, po administered 1 hr before carrageenan challenge measured after 3 hrs relative to control; type: functional; how it was run: as §2
[5] = tested on: Mus musculus; assay: Analgesic activity in albino mouse assessed as decrease in acetic acid-induced writhing at 25 mg/kg, ip administered 30 mins before acetic acid challenge measured after 1 hr relative to control; type: functional; parameters: scale not given: the % may be the effect or the level left; conditions: route intraperitoneal; how it was run: as §1
[6] = tested on: Mus musculus; assay: Analgesic activity in albino mouse assessed as decrease in acetic acid-induced writhing at 100 mg/kg, ip administered 30 mins before acetic acid challenge measured after 1 hr relative to control; type: functional; parameters: scale not given: the % may be the effect or the level left; conditions: route intraperitoneal; how it was run: as §1
[7] = tested on: Rattus norvegicus; assay: Antiinflammatory activity in Charles Foster albino rat assessed as carrageenan-induced paw edema at 100 mg/kg, po administered 1 hr before carrageenan challenge measured after 3 hrs relative to control; type: functional; how it was run: as §2

Row | Compound | Activity [1] | Activity [2] | LD50 [3] | Activity [4] | Activity [5] | Activity [6] | Activity [7]
1 | COc1ccc2nc3ccccc3c(N3N=C(CBr)CC3=O)c2c1 | 15.9% | 13.5% | > 1000 mg/kg |  |  |  | 
2 | O=C1CC(CBr)=NN1c1c2ccccc2nc2ccc(Br)cc12 | 13.6% | 17.1% | > 1000 mg/kg |  |  |  | 
3 | COc1cc(Cl)c2nc3ccccc3c(N3N=C(CBr)CC3=O)c2c1 | 16.3% | 18.6% | > 1000 mg/kg |  |  |  | 
4 | COc1cc(Cl)c2nc3ccccc3c(N3N=C(C)CC3=O)c2c1 | 13.4% | 14.4% | > 1000 mg/kg |  |  |  | 
5 | CC1=NN(c2c3ccccc3nc3c(Cl)cc(Cl)cc23)C(=O)C1 | 14.7% | 17.6% | > 1000 mg/kg |  |  |  | 
6 | O=C1CC(CBr)=NN1c1c2ccccc2nc2ccccc12 | 13.2% | 12.8% | > 1000 mg/kg |  |  |  | 
7 | CC1=NN(c2c3ccccc3nc3ccccc23)C(=O)C1 | 8.6% | 10.8% | > 1000 mg/kg |  |  |  | 
8 | CC1=NN(c2c3ccccc3nc3ccc(Cl)cc23)C(=O)C1 | 12.6% | 13.5% | > 1000 mg/kg |  |  |  | 
9 | COc1ccc2nc3ccccc3c(N3N=C(C)CC3=O)c2c1 | 10.8% | 11.5% | > 1000 mg/kg |  |  |  | 
10 | O=C1CC(CSc2nnc(-c3ccncc3)o2)=NN1c1c2ccccc2nc2c(Cl)cc(Cl)cc12 | 33.5% | 40.8% | > 1000 mg/kg | 32.1% | 30.6% | 42.4% | 
11 | COc1ccc2nc3ccccc3c(N3N=C(CSc4nnc(-c5ccncc5)o4)CC3=O)c2c1 | 29.7% | 31.2% | > 1000 mg/kg |  |  |  | 
12 | O=C1CC(CSc2nnc(-c3ccncc3)o2)=NN1c1c2ccccc2nc2ccc(Br)cc12 | 28.8% | 31.5% | > 1000 mg/kg |  |  |  | 
13 | O=C1CC(CBr)=NN1c1c2ccccc2nc2c(Cl)cc(Cl)cc12 | 18.6% | 20.7% | > 1000 mg/kg |  |  |  | 
14 | O=C1CC(CSc2nnc(-c3ccncc3)o2)=NN1c1c2ccccc2nc2ccccc12 | 25.9% | 24.1% | > 1000 mg/kg |  |  |  | 
15 | O=C1CC(CSc2nnc(-c3ccncc3)o2)=NN1c1c2ccccc2nc2ccc(Cl)cc12 | 30.6% | 27.2% | > 1000 mg/kg |  |  |  | 
16 | O=C1CC(CBr)=NN1c1c2ccccc2nc2ccc(Cl)cc12 | 16.4% | 15.9% | > 1000 mg/kg |  |  |  | 
17 | CC1=NN(c2c3ccccc3nc3ccc(Br)cc23)C(=O)C1 | 12.9% | 12.6% | > 1000 mg/kg |  |  |  | 
18 | CC(=O)Oc1ccccc1C(=O)O [ASPIRIN] |  |  |  | 30.25% | 30.2% | 59.3% | 60.8%
19 | CCCCC1C(=O)N(c2ccccc2)N(c2ccccc2)C1=O [PHENYLBUTAZONE] |  |  |  | 31.4% | 31% | 42.6% | 63.4%
